The values below come from ChEMBL document CHEMBL1139401, “5-(4-Chlorophenyl)-5,6-dihydro-1,3-oxazepin-7(4H)-one derivatives as lipophilic cyclic analogues of baclofen: design, synthesis, and neuropharmacological evaluation” (2008).

One assay deals with Mus musculus. The experiment in a line: Neuropharmacological effect in albino mouse assessed as endurance time at 3 mg/kg, ip after 45 mins by rotarod test. The class given is functional. The settings on record: route intraperitoneal. The method, boiled down:
(§1)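 For the rotarod, the cylinder was 6 cm diameter, 30 cm high and turned at 12 rpm. Male albino mice were trained the day before to stay on for 300 s, and those not reaching this were excluded. Endurance time (max 300 s) was measured 30, 45, 60 and 90 min after ip drug in DMSO or vehicle. Five mice per group; mean ± SEM.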
In general terms: In the rotarod test animals must keep their balance on a rotating rod.
As for `CCCCCCCCCCCCCC1=NCC(c2ccc(Cl)cc2)CC(=O)O1` (configuration not stated), the Activity is 174 s.

The test system of the next assay is Mus musculus. The experiment in a line: Neuropharmacological effect in albino mouse assessed as endurance time at 3 mg/kg, ip after 60 mins by rotarod test. Conditions: route intraperitoneal. It is filed as functional. The method, boiled down: as §1
As for `CCCCCCCCCCCCCC1=NCC(c2ccc(Cl)cc2)CC(=O)O1` (configuration not stated), the Activity is given as 169 s.

Another assay relates to Mus musculus. The experiment in a line: Neuropharmacological effect in albino mouse assessed as endurance time at 3 mg/kg, ip after 90 mins by rotarod test. The class given is functional. Conditions: route intraperitoneal. The method, boiled down:
as §1
Turning to `CCCCCCCCCCCCCC1=NCC(c2ccc(Cl)cc2)CC(=O)O1` (configuration not stated), the Activity came out at 133 s.

In another assay the test system is Mus musculus. Kind of assay: Muscle relaxant activity in albino mouse at 3 mg/kg, ip after 30 mins by traction test. It is filed as functional. Further details: scale not given: the % may be the effect or the level left. Conditions: route intraperitoneal. The procedure, abridged:
(§2)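 Traction test in male albino mice (20–25 g), five per group, given drug ip in DMSO. Success required touching the wire with at least one hind paw within 5 s; otherwise scored as failure. Mice were tested 30, 45, 60 and 90 min after dosing, immediately before the rotarod. Results are % successful, mean ± SEM.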
`CCCCCCCCCCCCCC1=NCC(c2ccc(Cl)cc2)CC(=O)O1` (configuration not stated): the Activity is on record as 40%.

Another assay relates to Mus musculus. The experiment in a line: Muscle relaxant activity in albino mouse at 3 mg/kg, ip after 45 mins by traction test. It is filed as functional. Further details: scale not given: the % may be the effect or the level left. Conditions: route intraperitoneal. The method, boiled down: as §2
On to `CCCCCCCCCCCCCC1=NCC(c2ccc(Cl)cc2)CC(=O)O1` (configuration not stated), for which the Activity worked out at 40%.

Another assay relates to Mus musculus. Kind of assay: Muscle relaxant activity in albino mouse at 3 mg/kg, ip after 60 mins by traction test. Further details: scale not given: the % may be the effect or the level left. The settings on record: route intraperitoneal. The class given is functional. The procedure, abridged: as §2
As for `CCCCCCCCCCCCCC1=NCC(c2ccc(Cl)cc2)CC(=O)O1` (configuration not stated), the Activity was 35%.

For the next assay, the system named is Mus musculus. The experiment in a line: Muscle relaxant activity in albino mouse at 3 mg/kg, ip after 90 mins by traction test. It is filed as functional. Conditions: route intraperitoneal. Further details: scale not given: the % may be the effect or the level left. The procedure, abridged: as §2
In the case of `CCCCCCCCCCCCCC1=NCC(c2ccc(Cl)cc2)CC(=O)O1` (configuration not stated), the Activity turned out to be 35%.

The subject of another assay is Mus musculus. Kind of assay: Analgesic activity in albino mouse assessed as retention latency at 3 mg/kg, ip after 30 mins by hot plate test. It is filed as functional. The settings on record: route intraperitoneal. The method, boiled down: (§3)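 Male albino mice (20–25 g), five per group, given drug in DMSO ip; vehicle controls got DMSO alone. Mice were placed in a glass cylinder on a 54 °C metal plate. Latency to hind-paw lick or jump was recorded, with a 30 s cut-off. Testing was 30, 45, 60 and 90 min post-injection. Values are mean ± SEM.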
On to `CCCCCCCCCCCCCC1=NCC(c2ccc(Cl)cc2)CC(=O)O1` (configuration not stated), for which the Activity turned out to be 8.33 s.

For the next assay, the system named is Mus musculus. Kind of assay: Analgesic activity in albino mouse assessed as retention latency at 3 mg/kg, ip after 45 mins by hot plate test. It is filed as functional. Conditions: route intraperitoneal. The method, boiled down:
as §3
As for `CCCCCCCCCCCCCC1=NCC(c2ccc(Cl)cc2)CC(=O)O1` (configuration not stated), the Activity is given as 15.32 s.

The next assay relates to Mus musculus. Kind of assay: Analgesic activity in albino mouse assessed as retention latency at 3 mg/kg, ip after 60 mins by hot plate test. It is filed as functional. Conditions: route intraperitoneal. The method, boiled down:
as §3
On the technique in general: Hot-plate and tail-flick tests time the reaction to a heat stimulus.
For `CCCCCCCCCCCCCC1=NCC(c2ccc(Cl)cc2)CC(=O)O1` (configuration not stated), the Activity is reported as 18.45 s.

For the next assay, the system named is Mus musculus. The experiment in a line: Analgesic activity in albino mouse assessed as retention latency at 3 mg/kg, ip after 90 mins by hot plate test. The class given is functional. The settings on record: route intraperitoneal. The procedure, abridged:
as §3
On to `CCCCCCCCCCCCCC1=NCC(c2ccc(Cl)cc2)CC(=O)O1` (configuration not stated), for which the Activity was 26.13 s.

Another assay has as its system Mus musculus. The experiment in a line: Neuropharmacological effect in albino mouse assessed as onset of loss of righting reflex at 3 mg/kg, ip. The class given is functional. The settings on record: route intraperitoneal. The procedure, abridged:
(§4)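 Male albino mice (20–25 g), five per group, injected ip (drug in DMSO). Loss of righting reflex was inability to right within 30 s, after which mice were laid supine in a 90° trough. Return was righting twice within 1 min. Onset was recorded, and duration was the time from loss to return. Values are mean ± SEM.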
For `CCCCCCCCCCCCCC1=NCC(c2ccc(Cl)cc2)CC(=O)O1` (configuration not stated), the Activity turned out to be 32.16 min.

Another assay concerns Mus musculus. Kind of assay: Neuropharmacological effect in albino mouse assessed as duration of loss of righting reflex at 3 mg/kg, ip. The class given is functional. Conditions: route intraperitoneal. The procedure, abridged: as §4
`CCCCCCCCCCCCCC1=NCC(c2ccc(Cl)cc2)CC(=O)O1` (configuration not stated): the Activity came to 75.93 min.

A further assay has as its system Mus musculus. The experiment in a line: Neuropharmacological effect in albino mouse assessed as spontaneous locomotor activity at 3 mg/kg, ip after 30 mins. It is filed as functional. The settings on record: route intraperitoneal. The procedure, abridged: (§5)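 Male albino mice (20–25 g), five per group, got ip drug in DMSO or DMSO vehicle and went back to their home cages. After 30, 45, 60 or 90 min each was placed alone in a Plexiglas box and spontaneous locomotor activity was recorded. Tests were run in the morning. Values are mean ± SEM.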
As for `CCCCCCCCCCCCCC1=NCC(c2ccc(Cl)cc2)CC(=O)O1` (configuration not stated), the Activity is reported as 15.24 m.

A further assay deals with Mus musculus. Kind of assay: Neuropharmacological effect in albino mouse assessed as spontaneous locomotor activity at 3 mg/kg, ip after 45 mins. The settings on record: route intraperitoneal. The class given is functional. The method, boiled down: as §5
As to `CCCCCCCCCCCCCC1=NCC(c2ccc(Cl)cc2)CC(=O)O1` (configuration not stated), the Activity was found to be 13.73 m.

The next assay concerns Mus musculus. The experiment in a line: Neuropharmacological effect in albino mouse assessed as spontaneous locomotor activity at 3 mg/kg, ip after 60 mins. It is filed as functional. The settings on record: route intraperitoneal. The method, boiled down: as §5
As for `CCCCCCCCCCCCCC1=NCC(c2ccc(Cl)cc2)CC(=O)O1` (configuration not stated), the Activity is recorded as 14.76 m.

For a further assay, the system named is Mus musculus. Kind of assay: Neuropharmacological effect in albino mouse assessed as spontaneous locomotor activity at 3 mg/kg, ip after 90 mins. The class given is functional. The settings on record: route intraperitoneal. The procedure, abridged: as §5
Regarding `CCCCCCCCCCCCCC1=NCC(c2ccc(Cl)cc2)CC(=O)O1` (configuration not stated), the Activity came to 13.11 m.

A further assay relates to Mus musculus. The experiment in a line: Neuropharmacological effect in albino mouse assessed as endurance time at 3 mg/kg, ip after 30 mins by rotarod test. It is filed as functional. Conditions: route intraperitoneal. The method, boiled down:
as §1
For the molecule `CCCCCCCCCCCCCC1=NCC(c2ccc(Cl)cc2)CC(=O)O1` (configuration not stated), the Activity is given as 219 s.

Another assay concerns Mus musculus. The experiment in a line: Decrease in cognitive impairment in albino mouse assessed as retention latency at 3 mg/kg, ip after 30 mins by passive avoidance reflex test. It is filed as functional. Conditions: route intraperitoneal. The method, boiled down: (§6)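 Passive avoidance in male albino mice (20–25 g), five per group, housed singly from the day before training. Drug in DMSO was given ip 30, 45, 60 or 90 min before the training trial. Mice were put in the light side of a two-compartment apparatus and the door to the dark side was opened. The retention test next day used the shock generator off. Latency reported as mean ± SEM.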
Consider `CCCCCCCCCCCCCC1=NCC(c2ccc(Cl)cc2)CC(=O)O1` (configuration not stated), for which the Activity came to 147.24 s.

Another assay has as its system Mus musculus. The experiment in a line: Decrease in cognitive impairment in albino mouse assessed as retention latency at 3 mg/kg, ip after 45 mins by passive avoidance reflex test. It is filed as functional. The settings on record: route intraperitoneal. The procedure, abridged:
as §6
With `CCCCCCCCCCCCCC1=NCC(c2ccc(Cl)cc2)CC(=O)O1` (configuration not stated), the Activity turned out to be 109.34 s.

The test system of another assay is Mus musculus. The experiment in a line: Decrease in cognitive impairment in albino mouse assessed as retention latency at 3 mg/kg, ip after 60 mins by passive avoidance reflex test. The class given is functional. The settings on record: route intraperitoneal. The method, boiled down: as §6
Consider `CCCCCCCCCCCCCC1=NCC(c2ccc(Cl)cc2)CC(=O)O1` (configuration not stated), for which the Activity came out at 82.36 s.

The next assay has as its system Mus musculus. Kind of assay: Decrease in cognitive impairment in albino mouse assessed as retention latency at 3 mg/kg, ip after 90 mins by passive avoidance reflex test. It is filed as functional. Conditions: route intraperitoneal. The procedure, abridged:
as §6
For `CCCCCCCCCCCCCC1=NCC(c2ccc(Cl)cc2)CC(=O)O1` (configuration not stated), the Activity was determined as 67.56 s.
